Experimental data gathered from unrelated publications.
Target: D(4) dopamine receptor (DRD4, Homo sapiens, UniProt P21917)
Technique: radioligand
Sequence (P21917 1-419, as in one of the studies): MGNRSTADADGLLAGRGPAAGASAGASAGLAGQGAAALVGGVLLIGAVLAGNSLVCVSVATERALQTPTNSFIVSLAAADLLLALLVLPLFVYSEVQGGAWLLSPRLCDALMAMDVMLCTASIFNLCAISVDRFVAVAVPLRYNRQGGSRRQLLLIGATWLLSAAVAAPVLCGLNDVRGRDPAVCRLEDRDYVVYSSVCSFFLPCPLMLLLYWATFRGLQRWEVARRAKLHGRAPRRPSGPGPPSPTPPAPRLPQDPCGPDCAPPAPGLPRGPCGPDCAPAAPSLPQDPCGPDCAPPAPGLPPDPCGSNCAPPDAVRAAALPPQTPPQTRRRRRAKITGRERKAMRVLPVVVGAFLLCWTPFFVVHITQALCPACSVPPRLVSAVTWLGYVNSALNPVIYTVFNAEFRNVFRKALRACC

| SMILES | effect on | Ki [nM] |
| --- | --- | --- |
| Oc1ccc(CCC2=NCCN2CCc2ccccc2)cc1 | ligand displacement | > 10000 |
| CCCCN1CCC(COC(=O)c2ccc(N)c(OCF)c2)CC1 | cell-free assay | > 10000 |
| CCCCCCCCCCCCNCCCc1ccc([N+](=O)[O-])cc1 | ligand displacement | 1800 |
| COc1ccc2c(c1)C(=O)N(CCCN1CCN(c3ccccc3OC)CC1)C2 | ligand displacement | 8.4 |
| CCN(CC)c1ccc(C2Nc3ccc(C(=O)c4ccccc4)cc3NC3=C2C(=O)CC(C)(C)C3)cc1 (centres unmarked) | cell-free assay | 1530 |
| Cc1ccc(OC[C@@H]2CN(CCN3CCc4ccccc43)CCO2)cn1 | ligand displacement | 503 |
| CCOc1c(O)cc(Br)c2c1CN1CCc3cc(OCC(F)F)c(O)cc3[C@@H]1C2 | cell-free assay | 2720 |
| Oc1cccc(CCC2=NCCN2CCc2ccccc2)c1 | ligand displacement | 589 |
| CCCCCCCNCCCc1ccccc1 | ligand displacement | 390 |
| O=C1c2ccccc2CCCN1CCCCN1CCN(c2ccccn2)CC1 | ligand displacement | 6.5 |
| c1ccc(CCC2=NCCN2CCc2ccccc2)cc1 | ligand displacement | 758 |
